Experiment [1] can be described thus: (§1) Fractional inhibitory concentration (FIC) tested against Peruvian PC49 cells, isolate from South America. The class given is functional, Plasmodium falciparum. In short, it runs like this: (§2)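 Parasite growth read by [3H]hypoxanthine incorporation in erythrocytes at 0.2% parasitemia and 1% hematocrit. Medium: folate- and PABA-free RPMI-1640 with 10% heat-inactivated human plasma or Albumax. Cultures were kept at 37 °C under 5% CO2/5% O2/90% N2, with label added at 42 h and 66 h total incubation. Counts were taken after freeze-thaw harvest, IC50 came from nonlinear logistic fits, and FIC index was derived from isobologram.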

The subject of experiment [2] is Plasmodium falciparum. Kind of experiment: Fractional inhibitory concentration (FIC) against Plasmodium falciparum W2 of equimolar (1:1) combination dose with chloroquine. The experiment is classed as functional. An outline of the steps:
as §2

For experiment [3], the system named is Plasmodium falciparum. Briefly: Fractional inhibitory concentration (FIC) tested against TM91C235 isolate. The class given is functional. An outline of the steps:
as §2

A short description of experiment [4]: (§3) Fractional inhibitory concentration (FIC) tested against RCS cells, isolate from Brazil. The experiment is classed as functional, Plasmodium falciparum. In short, it runs like this:
as §2

Experiment [5] concerns Plasmodium falciparum. Kind of experiment: In vitro anti-MDR effect in chloroquine resistant TM91C235 cell lines at 50 ng/ml concentration in the presence of 10 ng/mL chloroquine. The class given is functional. An outline of the steps:
(§4)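 Test agent was combined with chloroquine at 10 ng/mL. TM91C235 was cultured in erythrocytes at 0.2% parasitemia and 1% hematocrit, in folate- and PABA-free RPMI-1640, for 66 h at 37 °C under 5% CO2/5% O2/90% N2. 3H-hypoxanthine was added at 42 h, and cell suppression was taken from scintillation counts of harvested lysates.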

Experiment [6] relates to Plasmodium falciparum. Kind of experiment: In vitro anti-MDR effect in chloroquine and mefloquine resistant TM91C235 cell lines at 5000 ng/ml concentration. The experiment is classed as functional. An outline of the steps:
(§5)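 TM91C235 P. falciparum in erythrocytes at 0.2% parasitemia and 1% hematocrit, in folate- and PABA-free RPMI-1640 with 10% heat-inactivated human plasma or Albumax. Incubated 66 h at 37 °C under 5% CO2/5% O2/90% N2, with 3H-hypoxanthine added at 42 h. Cells lysed by freezing at -70 °C and harvested; inhibition of isotope incorporation read by scintillation counting.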

Experiment [7] relates to Plasmodium falciparum. Briefly: In vitro anti-MDR effect in chloroquine resistant TM91C235 cell lines at 500 ng/ml concentration in the presence of 10 ng/mL chloroquine. The class given is functional. An outline of the steps: as §4
Experiment [8] concerns Plasmodium falciparum. Briefly: In vitro anti-MDR effect in chloroquine and mefloquine resistant TM91C235 cell lines at 500 ng/ml concentration. The experiment is classed as functional. In short, it runs like this: as §5
The test system of experiment [9] is Plasmodium falciparum. Briefly: In vitro anti-MDR effect in chloroquine resistant TM91C235 cell lines at 5000 ng/ml concentration in the presence of 10 ng/mL chloroquine. The experiment is classed as functional. In short, it runs like this: as §4
The subject of experiment [10] is Plasmodium falciparum. Kind of experiment: In vitro anti-MDR effect in mefloquine resistant TM91C235 cell lines at 500 ng/ml concentration in the presence of 5 ng/mL mefloquine. The class given is functional. An outline of the steps:
(§6)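 Mefloquine was held at 5 ng/mL, combined with test agent. Parasites (TM91C235) were in erythrocytes at 0.2% parasitemia and 1% hematocrit, in folate/PABA-free RPMI-1640 with human plasma or Albumax. Incubation was 66 h at 37 °C in 5% CO2/5% O2/90% N2, with 3H-hypoxanthine added for the last 24 h. Incorporation was counted after freeze-lysis and harvesting.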

For experiment [11], the system named is Plasmodium falciparum. Briefly: In vitro anti-MDR effect in mefloquine resistant TM91C235 cell lines at 5000 ng/ml concentration in the presence of 5 ng/mL mefloquine. The experiment is classed as functional. In short, it runs like this: as §6
Experiment [12] relates to Plasmodium falciparum. Briefly: In vitro anti-MDR effect in mefloquine resistant TM91C235 cell lines at 50 ng/ml concentration in the presence of 5 ng/mL mefloquine. The class given is functional. In short, it runs like this: as §6
Experiment [13] deals with Plasmodium falciparum. Kind of experiment: In vitro anti-MDR effect in chloroquine and mefloquine resistant TM91C235 cell lines at 50 ng/ml concentration. The experiment is classed as functional. An outline of the steps: as §5
A short description of experiment [14]: as §3. The class given is functional. In short, it runs like this:
as §2

In experiment [15] the test system is Plasmodium falciparum. Kind of experiment: Fractional inhibitory concentration (FIC) against Plasmodium falciparum W2 at equimolar (1:1) combination dose with chloroquine. The experiment is classed as functional. An outline of the steps:
as §2

For experiment [16], the system named is Plasmodium falciparum. Kind of experiment: Fractional inhibitory concentration (FIC) tested against TM91C235 cells, isolate from South east Asia. The experiment is classed as functional. In short, it runs like this:
as §2

A short description of experiment [17]: as §1. The experiment is classed as functional. An outline of the steps:
as §2

22 compounds from ChEMBL document CHEMBL1135479, “Design, synthesis, and evaluation of new chemosensitizers in multi-drug-resistant Plasmodium falciparum” (2002) can be followed below.

In the case of `c1ccc2c(c1)Sc1ccccc1N2CCCCN1CCOCC1`, the FIC in experiment [1] amounted to 0.81; in the experiment on Plasmodium falciparum [2], 0.39; with Plasmodium falciparum [3], 0.32; in experiment [4], 0.37.

On to `CCN(CC)CCCCCCN1c2ccccc2CCc2ccccc21`, for which the FIC came out at 0.48 in the experiment with Plasmodium falciparum [2], 0.59 in the experiment on Plasmodium falciparum [3] and 0.72 in experiment [4].

In the case of `CN(CCCCN1c2ccccc2Sc2ccccc21)Cc1ccccc1`, the Suppression in the experiment with Plasmodium falciparum [5] is on record as 14%; with Plasmodium falciparum [6] it was 35%; in the experiment with Plasmodium falciparum [7] it was 27%; in the experiment on Plasmodium falciparum [8], 18%; in the experiment on Plasmodium falciparum [9], 62%; with Plasmodium falciparum [10], 0%. Moreover, the results for the Suppression in the experiment on Plasmodium falciparum [11], with Plasmodium falciparum [12] and in the experiment on Plasmodium falciparum [13] were 13%, 0% and 13%, respectively.

Consider `CN(CCCCN1c2ccccc2CCc2ccccc21)Cc1ccccc1`, for which the Suppression came out at 10% in the experiment on Plasmodium falciparum [5]; 60% with Plasmodium falciparum [6]; 20% in the experiment with Plasmodium falciparum [7]; 32% in the experiment with Plasmodium falciparum [8]; 33% in the experiment on Plasmodium falciparum [9]; 22% with Plasmodium falciparum [10]. The Suppression in the experiment on Plasmodium falciparum [11] is reported as 41%; in the experiment with Plasmodium falciparum [12], 20%; in the experiment with Plasmodium falciparum [13], 30%.

Regarding `CN(C)CCCCN1c2ccccc2CCc2ccccc21`, the Suppression in the experiment with Plasmodium falciparum [5] was found to be 99%; in the experiment on Plasmodium falciparum [6], 96%; in the experiment on Plasmodium falciparum [7], 99%; in the experiment with Plasmodium falciparum [8], 73%; in the experiment with Plasmodium falciparum [9], 100%; in the experiment on Plasmodium falciparum [10] it was 70%. In addition, the Suppression is recorded as 95% in the experiment with Plasmodium falciparum [11], 43% in the experiment with Plasmodium falciparum [12] and 59% in the experiment with Plasmodium falciparum [13]. Also, the FIC in experiment [1] is 0.62; with Plasmodium falciparum [2], 0.23; in the experiment on Plasmodium falciparum [3], 0.26; in experiment [4] it was 0.52.

Consider `c1ccc(CN(CCCCN2c3ccccc3CCc3ccccc32)Cc2ccccc2)cc1`, for which the Suppression in the experiment with Plasmodium falciparum [5] stood at 6%; in the experiment with Plasmodium falciparum [6], 13%; in the experiment on Plasmodium falciparum [7], 8%; in the experiment on Plasmodium falciparum [8], 17%; in the experiment with Plasmodium falciparum [9] it was 13%; in the experiment with Plasmodium falciparum [10], 22%. For the same compound, the Suppression with Plasmodium falciparum [11] was determined as 19%; in the experiment on Plasmodium falciparum [12], 14%; in the experiment on Plasmodium falciparum [13], 11%.

`CCN(CC)CCCCN1c2ccccc2CCc2ccccc21`: the Suppression in the experiment on Plasmodium falciparum [5] is given as 99%; in the experiment on Plasmodium falciparum [6], 100%; in the experiment with Plasmodium falciparum [7], 100%; in the experiment on Plasmodium falciparum [8], 95%; with Plasmodium falciparum [9], 100%; in the experiment with Plasmodium falciparum [10], 95%. Further, the Suppression with Plasmodium falciparum [11] is 100%; with Plasmodium falciparum [12], 64%; in the experiment on Plasmodium falciparum [13], 62%. For the same compound, the FIC in [1] is listed as 0.57; in the experiment with Plasmodium falciparum [2], 0.39; with Plasmodium falciparum [3], 0.41; in [4] it was 0.57.

On to `CN(C)CCCCN1c2ccccc2Sc2ccccc21`, for which the results for the FIC (in experiment [14]; in the experiment on Plasmodium falciparum [15]; with Plasmodium falciparum [16]) were 0.51, 0.23 and 0.28, respectively. Besides, the Suppression with Plasmodium falciparum [5] worked out at 30%; in the experiment with Plasmodium falciparum [6] it was 92%; in the experiment on Plasmodium falciparum [7], 97%; in the experiment with Plasmodium falciparum [8] it was 27%; in the experiment on Plasmodium falciparum [9], 100%; with Plasmodium falciparum [10] it was 31%. Further, the figures for the Suppression in the experiment with Plasmodium falciparum [11], in the experiment with Plasmodium falciparum [12] and with Plasmodium falciparum [13] were 92%, 2% and 17%, respectively.

With `CN1CCN(CCCCN2c3ccccc3CCc3ccccc32)CC1`, the FIC in the experiment on Plasmodium falciparum [2] was found to be 0.52; in the experiment on Plasmodium falciparum [3], 0.54; in experiment [4], 0.66.

For the compound `c1ccc2c(c1)Sc1ccccc1N2CCCCN1CCCC1`, the Suppression in the experiment with Plasmodium falciparum [5] is listed as 99%; with Plasmodium falciparum [6], 96%; with Plasmodium falciparum [7], 99%; in the experiment with Plasmodium falciparum [8] it was 70%; with Plasmodium falciparum [9] it was 100%; in the experiment with Plasmodium falciparum [10] it was 67%. Besides, the Suppression in the experiment on Plasmodium falciparum [11] is reported as 95%; in the experiment with Plasmodium falciparum [12], 33%; with Plasmodium falciparum [13] it was 38%. In addition, the FIC in experiment [1] turned out to be 0.5; in the experiment on Plasmodium falciparum [2], 0.21; with Plasmodium falciparum [3] it was 0.25; in experiment [4], 0.51.

`c1ccc2c(c1)Sc1ccccc1N2CCCCN1CCCCC1`: the FIC in experiment [1] came to 0.83; with Plasmodium falciparum [2], 0.49; with Plasmodium falciparum [3] it was 0.52; in experiment [4], 0.68.

As for `c1ccc2c(c1)CCc1ccccc1N2CCCCN1CCCCC1`, the FIC in experiment [1] is 0.73; in the experiment on Plasmodium falciparum [2] it was 0.45; with Plasmodium falciparum [3], 0.54; in experiment [4] it was 0.36.

Take `c1ccc2c(c1)CCc1ccccc1N2CCCCN1CCOCC1`: the FIC in [1] is listed as 0.78; in the experiment on Plasmodium falciparum [2], 0.31; in the experiment on Plasmodium falciparum [3], 0.54; in experiment [4], 0.89.

Regarding `c1ccc2c(c1)CCc1ccccc1N2CCCCCN1CCCC1`, the FIC in [1] came to 0.59; in the experiment with Plasmodium falciparum [2], 0.48; with Plasmodium falciparum [3], 0.55; in experiment [4] it was 0.37.

Consider `CN1CCN(CCCCN2c3ccccc3Sc3ccccc32)CC1`, for which the FIC in experiment [1] is given as 0.98; in the experiment on Plasmodium falciparum [2], 0.4; in the experiment with Plasmodium falciparum [3], 0.48; in experiment [4], 0.49.

On to `CCN(CC)CCCCN1c2ccccc2C=Cc2ccccc21`, for which the FIC is given as 0.6 in [1], 0.53 in the experiment with Plasmodium falciparum [2], 0.33 with Plasmodium falciparum [3] and 0.39 in experiment [4].

As for `C1=Cc2ccccc2N(CCCCN2CCCC2)c2ccccc21`, the FIC was found to be 0.74 in [1], 0.33 with Plasmodium falciparum [2], 0.49 in the experiment on Plasmodium falciparum [3] and 0.59 in [4].

For the compound `c1ccc2c(c1)CCc1ccccc1N2CCCCN1CCCC1`, the Suppression is 99% in the experiment with Plasmodium falciparum [5]; 100% in the experiment on Plasmodium falciparum [6]; 100% with Plasmodium falciparum [7]; 98% in the experiment on Plasmodium falciparum [8]; 100% in the experiment on Plasmodium falciparum [9]; 96% in the experiment with Plasmodium falciparum [10]. The Suppression is listed as 100% in the experiment with Plasmodium falciparum [11], 64% with Plasmodium falciparum [12] and 58% in the experiment on Plasmodium falciparum [13]. The FIC in experiment [1] was found to be 0.66; in the experiment on Plasmodium falciparum [2], 0.32; with Plasmodium falciparum [3], 0.42; in experiment [4], 0.51.

For the compound `CCN(CC)CCCCCN1c2ccccc2CCc2ccccc21`, the FIC in [1] came out at 0.82; with Plasmodium falciparum [2] it was 0.44; with Plasmodium falciparum [3], 0.48; in [4] it was 0.36.

`c1ccc2c(c1)CCc1ccccc1N2CCCCCCN1CCCC1`: the FIC in experiment [1] turned out to be 0.92; in the experiment on Plasmodium falciparum [2] it was 0.57; in the experiment with Plasmodium falciparum [3], 0.54; in experiment [4], 0.6.

Turning to `c1ccc(CN(CCCCN2c3ccccc3Sc3ccccc32)Cc2ccccc2)cc1`, the Suppression in the experiment with Plasmodium falciparum [5] amounted to 12%; in the experiment with Plasmodium falciparum [6], 22%; in the experiment on Plasmodium falciparum [7], 16%; in the experiment with Plasmodium falciparum [8], 10%; in the experiment with Plasmodium falciparum [9], 25%; with Plasmodium falciparum [10], 3%. Moreover, the Suppression is 9% in the experiment on Plasmodium falciparum [11], 0% with Plasmodium falciparum [12] and 7% with Plasmodium falciparum [13].

As to `COc1ccc(CCN(C)CCCC(C#N)(c2ccc(OC)c(OC)c2)C(C)C)cc1OC` (centres undefined) [VERAPAMIL], the figures for the FIC (in [14]; in the experiment on Plasmodium falciparum [2]; in experiment [17]) were 0.63, 0.51 and 0.61, respectively.
